Key:
[1] = Induction in caspase-mediated apoptosis in human NB-4 cells assessed as viable cells at 12.5 uM incubated for 24 hrs by Annexin V-FITC/propidium iodide staining based flow cytometry analysis (reference value: 96.6%); assay type: functional; conditions: read-out: Activity
[2] = Induction in caspase-mediated apoptosis in human NB-4 cells assessed as early apoptotic cells at 12.5 uM incubated for 24 hrs by Annexin V-FITC/propidium iodide staining based flow cytometry analysis (reference value: 2.02%); assay type: functional
[3] = Induction in caspase-mediated apoptosis in human NB-4 cells assessed as late apoptotic cells at 25 uM incubated for 24 hrs by Annexin V-FITC/propidium iodide staining based flow cytometry analysis (reference value: 1.06%); assay type: functional
[4] = Induction in caspase-mediated apoptosis in human NB-4 cells assessed as viable cells at 50 uM incubated for 24 hrs by Annexin V-FITC/propidium iodide staining based flow cytometry analysis (reference value: 96.6%); assay type: functional; conditions: read-out: Activity
[5] = Induction in caspase-mediated apoptosis in human NB-4 cells assessed as necrotic cells at 100 uM incubated for 24 hrs by Annexin V-FITC/Propidium iodide staining based flow cytometry analysis (reference value: 0.352%); assay type: functional
[6] = Induction in caspase-mediated apoptosis in human NB-4 cells assessed as necrotic cells at 12.5 uM incubated for 24 hrs in presence of Z-VAD-FMK by Annexin V-FITC/propidium iodide staining based flow cytometry analysis (reference value: 0.167%); assay type: functional
[7] = Induction in caspase-mediated apoptosis in human NB-4 cells assessed as viable cells at 25 uM incubated for 24 hrs in presence of Z-VAD-FMK by Annexin V-FITC/propidium iodide staining based flow cytometry analysis (reference value: 96.8%); assay type: functional; conditions: read-out: Activity
[8] = Induction in caspase-mediated apoptosis in human NB-4 cells assessed as early apoptotic cells at 25 uM incubated for 24 hrs in presence of Z-VAD-FMK by Annexin V-FITC/propidium iodide staining based flow cytometry analysis (reference value: 1.84%); assay type: functional
[9] = Induction in caspase-mediated apoptosis in human NB-4 cells assessed as necrotic cells at 25 uM incubated for 24 hrs in presence of Z-VAD-FMK by Annexin V-FITC/propidium iodide staining based flow cytometry analysis (reference value: 0.167%); assay type: functional
[10] = Induction in caspase-mediated apoptosis in human NB-4 cells assessed as early apoptotic cells at 50 uM incubated for 24 hrs in presence of Z-VAD-FMK by Annexin V-FITC/propidium iodide staining based flow cytometry analysis (reference value: 1.84%); assay type: functional
[11] = Induction in caspase-mediated apoptosis in human NB-4 cells assessed as necrotic cells at 50 uM incubated for 24 hrs in presence of Z-VAD-FMK by Annexin V-FITC/propidium iodide staining based flow cytometry analysis (reference value: 0.167%); assay type: functional
[12] = Induction in caspase-mediated apoptosis in human NB-4 cells assessed as early apoptotic cells at 100 uM incubated for 24 hrs in presence of Z-VAD-FMK by Annexin V-FITC/propidium iodide staining based flow cytometry analysis (reference value: 1.84%); assay type: functional
[13] = Induction in caspase-mediated apoptosis in human NB4-DR1 cells assessed as late apoptotic cells at 12.5 uM incubated for 24 hrs by Annexin V-FITC/propidium iodide staining based flow cytometry analysis (reference value: 1.47%); assay type: functional
[14] = Induction in caspase-mediated apoptosis in human NB4-DR1 cells assessed as viable cells at 25 uM incubated for 24 hrs by Annexin V-FITC/propidium iodide staining based flow cytometry analysis (reference value: 96.9%); assay type: functional; conditions: read-out: Activity
[15] = Induction in caspase-mediated apoptosis in human NB4-DR1 cells assessed as early apoptotic cells at 25 uM incubated for 24 hrs by Annexin V-FITC/propidium iodide staining based flow cytometry analysis (reference value: 1.43%); assay type: functional
[16] = Induction in caspase-mediated apoptosis in human NB4-DR1 cells assessed as viable cells at 50 uM incubated for 24 hrs by Annexin V-FITC/propidium iodide staining based flow cytometry analysis (reference value: 96.9%); assay type: functional; conditions: read-out: Activity
[17] = Induction in caspase-mediated apoptosis in human NB4-DR1 cells assessed as early apoptotic cells at 50 uM incubated for 24 hrs by Annexin V-FITC/propidium iodide staining based flow cytometry analysis (reference value: 1.43%); assay type: functional
[18] = Induction in caspase-mediated apoptosis in human NB4-DR1 cells assessed as late apoptotic cells at 50 uM incubated for 24 hrs by Annexin V-FITC/propidium iodide staining based flow cytometry analysis (reference value: 1.47%); assay type: functional
[19] = Induction in caspase-mediated apoptosis in human NB4-DR1 cells assessed as viable cells at 100 uM incubated for 24 hrs by Annexin V-FITC/propidium iodide staining based flow cytometry analysis (reference value: 96.9%); assay type: functional; conditions: read-out: Activity
[20] = Induction in caspase-mediated apoptosis in human NB4-DR1 cells assessed as late apoptotic cells at 100 uM incubated for 24 hrs by Annexin V-FITC/propidium iodide staining based flow cytometry analysis (reference value: 1.47%); assay type: functional
[21] = Induction in caspase-mediated apoptosis in human NB4-DR1 cells assessed as necrotic cells at 100 uM incubated for 24 hrs by Annexin V-FITC/propidium iodide staining based flow cytometry analysis (reference value: 0.19%); assay type: functional
[22] = Induction in caspase-mediated apoptosis in human NB4-DR1 cells assessed as late apoptotic cells at 12.5 uM incubated for 24 hrs in presence of Z-VAD-FMK by Annexin V-FITC/propidium iodide staining based flow cytometry analysis (reference value: 2.54%); assay type: functional
[23] = Induction in caspase-mediated apoptosis in human NB4-DR1 cells assessed as viable cells at 25 uM incubated for 24 hrs in presence of Z-VAD-FMK by Annexin V-FITC/propidium iodide staining based flow cytometry analysis (reference value: 96.4%); assay type: functional; conditions: read-out: Activity
[24] = Induction in caspase-mediated apoptosis in human NB4-DR1 cells assessed as early apoptosis cells at 100 uM incubated for 24 hrs in presence of Z-VAD-FMK by Annexin V-FITC/propidium iodide staining based flow cytometry analysis (reference value: 0.875%); assay type: functional
[25] = AUClast in ICR mouse at 15 mg/kg, ip administered as single dose measured upto 8 hrs by LC-MS/MS analysis; assay type: ADME, organism-based; set-up: route intraperitoneal, dose 15 mg/kg, time <=8; conditions: in vivo
How it was run: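 Male ICR mice (30 g) given a single i.p. bolus of 15 mg/kg in corn oil. Blood taken by orbital collection into K3EDTA tubes at 0.08, 0.17, 0.5, 1, 2, 4 and 8 h, three animals per time point, giving a composite profile. Plasma proteins were precipitated with acetonitrile and analysed by LC-MS/MS. Parameters were derived by non-compartmental analysis.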

NB-4 = experiment: Antitumor activity against human NB-4 cells xenografted in BALB/c nude mouse assessed as tumor growth inhibition at 15 mg/kg/day, ip administered for 2 weeks relative to control; assay type: functional; conditions: NB-4, ip, 336 h, read-out: TGI
How it was run: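 Female Balb/c nude mice, 4 weeks old, received 2 × 10^6 NB4 cells s.c. in the right flank. Once tumours reached about 0.5 cm diameter, mice were randomised to corn-oil vehicle or drug in corn oil (n = 5). Dosing was 15 mg/kg/d i.p. once daily for 2 weeks. Caliper volume (length × width²)/2 was taken every other day, and tumours were excised and weighed at the end.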

With C=CC(=O)N1C(=O)CC(c2ccc(F)cc2)Sc2ccccc21 (stereo unspecified) the viability at 12.5 µM [1] was 77%, the Activity [2] was 8.87% and the Activity [3] was 45.6%. The viability at 50 µM [4] was 14.2%, the Activity [5] was 4.39% and the Activity [6] was 1.59%. It also gave a viability at 25 µM [7] of 80%, an Activity [8] of 7.42% and an Activity [9] of 1.38%. The Activity [10] was 8.18%, the Activity [11] was 1.52% and the Activity [12] was 5.35%. For the same molecule, the Activity [13] was 5.54%, the viability at 25 µM [14] was 81.8% and the Activity [15] was 2.07%. For the same molecule, the viability at 50 µM [16] was 79.7%, the Activity [17] was 1.92% and the Activity [18] was 16.1%. For the same molecule, the viability at 100 µM [19] was 42.7%, the Activity [20] was 46.8% and the Activity [21] was 6.32%. The Activity [22] was 2.74%, the viability at 25 µM [23] was 93% and the Activity [24] was 2.19%. For the same molecule, the AUC(0-t) at 8 h [25] was 3500 ng·h/mL and the inhibition in vivo at 15 mg/kg/day (NB-4) was 76%.

Reference: ChEMBL document CHEMBL5036319, “Discovery of Novel Benzothiazepinones as Irreversible Covalent Glycogen Synthase Kinase 3β Inhibitors for the Treatment of Acute Promyelocytic Leukemia” (J Med Chem, 2021)
